The full list was thinned out, with hits kept by preference.
Insulin prom act: TRM-6 insulin promoter activation; activation, % at 2 µM; TRM-6 cells (human fetal islet line), insulin promoter eGFP reporter, imaging; plate-scaled: unstimulated 0, stimulated control 100; 130,000 tested, 0.81% active;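 active = activation at 2 µM above a set limit, confirmed on inspection of the cell images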;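 note: share of cells whose green reporter signal exceeds an intensity cutoff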
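Assay system: TRM-6 insulin promoter–eGFP reporter cells / Input: 1,000 cells per well / Medium: Low-glucose (5.5 mM) medium with tamoxifen / Also added: tamoxifen inducer, 0.75 µM, in seeding medium / Timing: overnight tamoxifen, then two-day compound incubation at 37 °C / Signal: automated fluorescence imaging of paraformaldehyde-fixed, Hoechst-counterstained cells, green channel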
A number is an active result; 0 = inactive.

SMILES	Insulin prom act
O=C(O)Cn1nc(C(F)(F)F)c2c1CCCC2	0
CCCN1CCC(N(C)CCc2ccc(OC)c(OC)c2)CC1	127.3
CCSc1nnc(NC(=O)c2ccccn2)s1	0
N#C/C(=C/c1cn(CC(=O)O)c2ccccc12)c1ccc(F)cc1	0
CCOC(=O)NN1C(=O)c2ccccc2NC12CCCC2	0
CC1CCC(NC(=O)c2cnccn2)CC1 (stereo unspecified)	0
COc1ccc(NC(=O)c2ccccc2NC(=O)NC2CCCCC2)cc1	0
COC(=O)c1ccc(C(=O)OC)c(NC(=O)C(C)(C)C)c1	0
O=C(Nc1cccnc1)c1cn(-c2ccccc2)nc1-c1cccs1	0
C=CCNC(=O)c1ccccc1NC(=O)C1COc2ccccc2O1 (stereo unspecified)	471
CCN(C(=O)COc1ncnc2scc(-c3ccc(F)cc3)c12)C1CCS(=O)(=O)C1 (stereo unspecified)	0
COc1cc(/C=C/C(=O)N2CCN(c3n[nH]c(=O)[nH]c3=O)CC2)cc(OC)c1OC	0
COC(=O)COc1ccc(-c2ccc(F)cc2)cc1C=O	450
O=S(=O)([O-])CCC[n+]1c(/C=C\Nc2ccccc2)oc2ccc(-c3ccccc3)cc21	376.2
CC1CC(C)CN(CC(C)(C)NS(=O)(=O)c2ccccc2)C1 (stereo unspecified)	0
O=C(O)CCCN1C(=O)C(=O)/C(=C(/O)c2ccccc2)C1/C=C/c1ccccc1 (stereo unspecified)	0
COc1cnn(-c2ccc(C)cc2)c(=O)c1Cl	0
Cc1cc(C)n2nc(C(=O)OCCOc3cccc(Br)c3)nc2n1	0
Cc1cc2c(N=O)c(NO)ccc2[nH]1	0
CSc1nsc(/C=C/Nc2ccc(C)c(C)c2)c1C#N	669
CCOc1cc(CN2CCN(C(=O)c3ccco3)CC2)ccc1OC	0
CCN1/C(=C/C=C/C=C/c2sc3ccccc3[n+]2CC)Sc2ccccc21	354.5
N/C(=N\OC(=O)CCc1ccccc1)c1ccc(Br)cc1	0
C#CCN1C(=O)S/C(=C/C=C/c2ccc(N(C)C)cc2)C1=O	270.4
O=C(CSc1nnc(-c2ccncc2)o1)Oc1ccccc1	690.0
SMILES	Insulin prom act
CCOC(=O)c1ccccc1NC(=O)CN(c1ccc(OCC)cc1)S(C)(=O)=O	387
CC(C)Cn1c(SCC(=O)c2ccc(Cl)s2)nnc1-c1ccco1	0
OCCN(Cc1ccccc1)CC1CC2C=CC1C2 (stereo unspecified)	0
Cc1cc(C)nc(NCCO)n1	0
CCOc1cc(C(=O)CCC(=O)OCC(=O)N2c3ccccc3NC(=O)C2(C)C)ccc1O	0
COC(=O)C(C)Oc1cc(OC(C)C(=O)OC)c2c(C)c(Cl)c(=O)oc2c1 (stereo unspecified)	0
O=[N+]([O-])c1cccc(/C=N/Nc2nc(N3CCCCC3)nc(N3CCCCC3)n2)c1	0
O=C(C1CC1)N(CCN(Cc1ccccc1)C(=O)C1CC1)Cc1ccccc1	250
O=C(O)C12CC3CC(C1)CC(n1ncc(N4CCN(c5ccccc5)CC4)c(Cl)c1=O)(C3)C2	0
C=CCn1c2ccccc2c2nnc(SCCCn3c(=O)[nH]c4ccccc43)nc21	0
COc1ccc(CNC(=O)CSc2ncnc3ccccc23)cc1OC	0
COC(=O)C1=C(C)N(CCCC(=O)O)C(=O)NC1c1ccc(-c2ccccc2)cc1 (stereo unspecified)	0
O=C(OCc1ccc(Cl)cc1Cl)c1cccnc1Cl	0
O=C(N/N=C/C=C/c1ccccc1)c1ccc(Br)cc1	0
OCCN(Cc1ccccc1)CC1CCCCC1	0
Cc1cc(=O)[nH]c(N/N=C/c2ccc(Br)s2)n1	0
CC1CN(c2snnc2C=C2C(=O)OC(C)(C)OC2=O)CC(C)O1 (stereo unspecified)	0
COC(=O)c1c(NC(=O)CSc2nnnn2-c2ccccc2)sc2c1CCCC2	0
O=S(=O)(NCc1ccc(Cl)cc1)c1ccc(Cl)nc1	0
CCOC(=O)C1CCN(C(=O)Cc2cccs2)CC1	0
O=C(CCc1c[nH]c2ccccc12)NCC(=O)Nc1ccc(F)c(F)c1F	0
CCOC(=O)N1CCN(C(=O)c2cc(-n3cnnc3)ccc2Cl)CC1	0
NS(=O)(=O)c1cccn1-c1ncc(C(F)(F)F)cc1Cl	0
CCN(CC)CCCN1C(=O)C(=O)/C(=C(/O)c2ccc(C)cc2)C1c1ccccn1 (stereo unspecified)	0
O=C1c2ccccc2-c2onc3ccc(Oc4ccccc4)c1c23	400.0
SMILES	Insulin prom act
N/C(=N\c1nc2c(c(=O)[nH]1)CCC2)Nc1cccc2ccccc12	0
O=C(c1ccc(S(=O)(=O)N2CCOCC2)cc1)N1CCN(c2ccccc2F)CC1	0
Cc1ccccc1C(=O)NCc1nnc(SCC(=O)N2CCN(c3ccccc3)CC2)n1C	0
O=C(CSc1nnc(-c2ccco2)n1-c1ccccc1)N1CCOCC1	0
c1ccc(C2OC3c4cccc5cccc(c45)C3N2c2ccccc2)cc1 (stereo unspecified)	0
Nc1nc(N)nc(COc2ccccc2)n1	0

Screens: PubChem, Columbia University Molecular Screening Center
